Source: PubChem
HCT116 bCat-KO: primary screen for growth suppressors in beta-catenin knockout HCT116 cells (colon tumor, human); HCT116 beta-catenin knockout viability, CellTiter-Glo, 60 h; hits give low values; viability, % at 10 µM; 140,000 tested, 1.5% active; AID 818, 2007;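 active = viability at or under a set limit, the compound median less 4 SD, cut at about 6% in these data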
H69AR inhibit: proliferation blockers of H69AR lung cancer cells, primary screen, cell-based, human, 86K library; 85,000 tested, 6% active; viability, % at 10 µM; H69AR lung tumor viability, ATP luminescence, 72 h; hits give low values;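 active = viability at or below 40%; inactive = viability above 40%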;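 note: multidrug resistant small cell line overexpressing MRP-1 efflux transporter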
PTEN del growth: growth suppression of PTEN-null HCT116, primary screen, cell-based, CellTiter-Glo. HCT116 PTEN-null viability, 60 h; hits give low values. viability, % at 10 µM. 140,000 tested, 1.2% active. AID 827, 2007;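 active = viability at or below a set limit, 4 SD under the median of all tested compounds, cut at about 3.7% in these data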;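 note: PTEN knockout HCT116 line with beta catenin targeted HCT116 as companion control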
Lung fibro prol: antiproliferative effect on LL 47 fibroblasts – human, LL 47 cells, CellTiter-Glo luminescence, primary screen | viability, % at 10 µM | LL 47 human lung fibroblast viability, ATP luminescence; hits give low values | 85,000 tested, 1.1% active | AID 719, 2007;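 active = viability at or below 50% in the single dose screen; inactive = viability above 50%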;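 note: compound exposure lasted 72 h before the ATP readout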
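Signal: luminescent ATP detection, CellTiter-Glo; assay system: LL 47 human lung fibroblasts; input: 1,150 cells/well; incubation: overnight cell rest, 72 h compound treatment at 37 °C; measure: % viability versus median cells-only luminescence; medium: IMEM growth medium with 15% fetal bovine serum; dosing: compound addition at 0.1% DMSO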
HUVEC inhibit: inhibitors of HUVEC proliferation, primary screen, cell-based, 384-well | 86,000 tested, 1.1% active | viability, % at 10 µM (by protocol) | AID 648, 2007 | CellTiter-Glo luminescence, 72 h; hits give low values;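 active = viability at or below 30%; inactive = viability above 30%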
A number is an active result; n = inactive; x = no result given. Shown is part of a subset that was picked to be rich in hits.

SMILES	HCT116 bCat-KO	H69AR inhibit	PTEN del growth	Lung fibro prol	HUVEC inhibit
COc1ccc(C(=O)CCc2nc3ccccc3s2)cc1	n	x	n	x	x
CCCCCCCCCCCCCCCC[n+]1ccc(/C=N/O)cc1	0.9	x	1.0	x	x
COC(=O)c1cn(C(=O)c2cccs2)c2ccccc12	n	n	n	n	n
COc1cc2c(cc1OC)C(C1C(=O)CCCC1=O)N(C(=O)CCl)CC2 (stereo not drawn)	n	x	n	x	x
CCCc1nn(-c2cc(Cl)ccc2OC)c2c1C(=O)CC(C)(C)C2	n	22	n	n	n
Cc1cc(Cl)ccc1N=c1ssnc1Cl	n	2.2	n	n	n
CCCC(=O)Nc1nc2ccc(S(=O)(=O)N3CCCCC3)cc2s1	n	20	n	48	n
Cc1cc(C)cc(N=Cc2ccc([N+](=O)[O-])s2)c1	1.9	x	1.8	x	x
C=CCn1c(=O)c2c3c(sc2n2c(Nc4ccc(OC)cc4)nnc12)CCCC3	n	n	n	n	n
Cc1ccc(/C=N/N2CCN(Cc3ccc(Cl)cc3)CC2)o1	n	n	n	n	n
CCOC(=O)c1cnc(-n2nc(C)cc2C)nc1N(CC)CC	n	36.1	n	n	n
Cc1ccc(-c2nnn(CC(=O)N(c3ccc(F)cc3)C(C(=O)NC3CCCC3)c3ccco3)n2)o1 (stereo not drawn)	n	n	n	n	n
CCCCCCc1cc2cc(-c3nnc(-c4ccccc4OC)o3)c(=O)oc2cc1O	n	3.0	n	n	n
CN(CC(=O)Nc1ccc(F)cc1)C(=O)COc1ccc(C(=O)c2ccccc2)cc1	n	x	n	x	x
CC(C)(C)CC(=O)Nc1nn[nH]n1	n	x	n	x	x
COC(=O)C1=C(C)N(c2ccc(Cl)c(Cl)c2)C(=O)C1	3.6	n	3.6	n	n
Oc1ccccc1C1Nc2cccc3cccc(c23)N1	n	34	n	n	n
CCOC(=O)c1cnn(-c2sc(C(=O)OCC)c(C)c2C(=O)OCC)c1N	x	24	x	n	n
COc1ccc(C(=O)n2c(-c3ccco3)nc3ccccc32)cc1	n	23.9	n	n	n
C/C(Cl)=C/Cn1c(SCc2ccc(Cl)cc2)nc2c1c(=O)[nH]c(=O)n2C	n	n	n	n	n
CC(C)(C=O)C1=CC(=O)c2ccccc2C1=O	1.3	x	1.7	x	x
CCOC(=O)n1n[n+]([O-])c2ccccc21	n	x	n	x	x
COc1ccc(CN(C(=O)CO/N=C/c2ccccc2)c2ccccc2C(=O)O)cc1	n	x	n	x	x
CCOC(=O)c1ccc(N2Cc3ccccc3C2=N)cc1	n	x	n	x	x
COc1cc2c(cc1NC(=O)CSc1nnnn1-c1ccccc1)oc1ccccc12	n	19	n	n	n
SMILES	HCT116 bCat-KO	H69AR inhibit	PTEN del growth	Lung fibro prol	HUVEC inhibit
Cn1c(SCC(=O)Nc2ccc3c(c2)OCCO3)nnc1-c1ccccn1	n	n	n	n	n
CCCOC(=O)c1ccc(Oc2coc3c(CN(CC)CC)c(O)ccc3c2=O)cc1	n	x	n	x	x
O=C(Cc1cc(=O)[nH]c(=O)[nH]1)NCc1ccccc1	n	x	n	x	x
COc1ccc(C(=O)c2ccc(N3CCN(C(=O)c4ccc(F)cc4)CC3)c(F)c2)cc1Br	n	36	n	n	n
CCOc1cccc(NCc2cc3c(C(C)(C)C)nn(-c4ccccc4)c3[nH]c2=O)c1	n	n	n	n	n
Cc1cc(/C=C2/SC(=O)NC2=O)c(C)n1-c1ccc(N2CCOCC2)cc1	n	x	n	x	x
CCC1CCCCN1C(=O)CSc1nc2c([nH]c3ccccc32)c(=O)n1C (stereo not drawn)	n	33.5	n	n	n
Cc1ccc(C2NC(=O)Cc3ccccc32)cc1 (stereo not drawn)	n	n	n	n	n
CCc1ccc(-c2cn(-c3nc(C)cc(C)n3)c(=N)o2)cc1	n	1.2	n	n	n
COc1ccc(/C=N/NC(=O)c2nc(Cl)c(Cl)c(N)c2Cl)cc1COc1ccc(F)cc1F	2.0	x	n	x	x
Oc1ccc(Nc2nc(-c3ccc4ccccc4c3)cs2)cc1	n	19	n	47	n
O=C(Nc1cccc(Cl)c1)Nc1nnc(CC2=CCCCC2)s1	n	x	3.4	x	x
NC(=O)c1c(NC(=O)CSc2nnc(Cc3ccccc3)n2Cc2ccco2)sc2c1CCC2	n	5.6	n	n	n
CCN(CC)c1ccc(NC2=C(Cl)C(=O)c3ccccc3C2=O)cc1	0.8	x	0.5	x	x
Cc1c(CNC2CCCC2)c(C(=O)O)c(C)n1Cc1ccccc1	n	x	n	x	x
O=C(COc1ccc(Cl)cc1Cl)NN=C1CCCCC1	n	x	n	x	x
OC(COCCOc1ccc(Br)cc1)CN1CCN(Cc2ccccc2)CC1 (stereo not drawn)	n	x	n	x	x
Cc1ccc(-c2nnn(CC(=O)N(CC(=O)NC3CCCC3)c3cnc4ccccc4c3)n2)o1	n	n	n	n	n
CCNc1ccc2noc3c2c1C(=O)c1ccccc1-3	n	17.6	n	n	n
COc1ccc(NC(=O)COc2ccc(C(=O)NC3CCCc4ccccc43)cc2OC)cc1 (stereo not drawn)	n	x	n	x	x
O=C(Nc1cccc(-c2nnc(-c3ccccc3)o2)c1)c1ccco1	x	15	x	n	n
c1ccc2c(CSCCc3ccncc3)cccc2c1	n	34	n	n	n
COc1ccc(N=C2C(=O)Nc3c(C)cccc32)cc1	n	n	n	n	n
CCN(CC)S(=O)(=O)c1cnccc1N1CCN(c2cccc(Cl)c2)CC1	n	x	n	x	x
COc1cc(CCN2C(=O)c3cccc4cccc(c34)C2=O)c(S(=O)(=O)NCCCO)cc1OC	n	x	n	x	x
SMILES	HCT116 bCat-KO	H69AR inhibit	PTEN del growth	Lung fibro prol	HUVEC inhibit
Cc1onc(-c2ccccc2)c1C(=O)Nc1cc(C(F)(F)F)ccc1N1CCOCC1	n	23	n	48	n
O=C(CN1CCN(c2nc(-c3ccc(F)cc3)cs2)CC1)Nc1ccc2c(c1)OCO2	n	40.0	n	n	n
COc1ccc2nc(NCc3ccccc3)[nH]c2c1	n	20	n	n	n
O=C(NNC1=C(C(=O)C(F)(F)F)CCC1)c1ccccc1Cl	n	n	n	n	14.8
CC(C)CC(=O)Nc1nc2ccc(S(=O)(=O)N3CCOCC3)cc2s1	n	27	n	n	n
CCSc1cc(N2CCCC2)nc(-c2ccccc2Cl)n1	n	x	n	x	x
COc1ccc(N/N=C(\C=N\O)C(=O)c2ccc(OC)cc2)cc1	n	26.2	n	n	37.9
CC1CN(S(=O)(=O)c2ccc(C(=O)Nc3ccc(S(=O)(=O)Nc4nccs4)cc3)cc2)CC(C)O1 (stereo not drawn)	n	x	n	x	x
COc1cc(C)nc(N2CCCC(C(=O)Nc3cccc(Cl)c3Cl)C2)n1 (stereo not drawn)	n	11	n	n	n
